Reference: article PMC3600088 (Journal of medicinal chemistry, 2013)
pIC50: −log10 of the molar value. “Also recorded” adds a separate entry of the source. Read-outs that look alike come from different tables or passages of the source.

Columns and labels:
CMG2 = target: T1, CMG2 (Homo sapiens, UniProt P58335, C175A/R40C); assay: CMG2-Protective antigen; type: binding; details: for inhibitory activity in CMG2 FRET assay: concentrations up to 300 μM
T1 sequence (P58335 40-217 R40C/C175A): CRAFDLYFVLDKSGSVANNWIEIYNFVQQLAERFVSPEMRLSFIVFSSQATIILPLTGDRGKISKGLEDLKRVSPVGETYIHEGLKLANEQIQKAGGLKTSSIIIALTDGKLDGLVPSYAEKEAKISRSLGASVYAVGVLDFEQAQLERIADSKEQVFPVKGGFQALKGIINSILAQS

[1] = system: human dermal microvascular endothelial cells (HMVEC-d); assay: Endothelial cell migration assay; type: cell-based; details: ex vivo endothelial cell migration assay
Method in brief: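 HMVEC-d kept in EGM-2 and used before passage 7, resuspended in EBM with 0.1% BSA. 20,000 cells were placed on fibronectin-coated 8.0 μm-pore polycarbonate transwell inserts over full-serum (5%) medium with or without test compound, and left to migrate 4 h. Top-side cells were removed, membranes fixed and Diff-Quick stained, and 4 10X fields counted. Counts were normalized to no-treatment control, with IC50 from a binding-isotherm fit. Two experiments, n=3 each.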

HMVEC-d cells = assay: Endothelial cell proliferation assay; type: cell-based, human; details: at doses that inhibited migration, 24 and 72 hours
angiogenesis [2] = details: cited from earlier work
[3] = IP and orally at doses up to 30 mg/kg/day; cited from earlier work
H+, K+, ATPase = details: cited from earlier work
[4] = cited from earlier work
bFGF-driven angiogenesis = assay: Mouse corneal micropocket assay; type: in vivo, C57BL/6J mice; details: mice
Method in brief: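 Pellets with 80 ng bFGF were implanted in C57BL/6J corneas, five mice per group. Test compound was given daily by oral gavage at 20 mg/kg in 5% ethanol, or IP at 10 mg/kg/day in 2.5% DMSO, 5% Cremophor EL, 5% Tween-80, 7.5% N-methyl-2-pyrrolidone, 0.9% NaCl. Controls received vehicle. Dosing began at implantation, and vascular area was measured by slit lamp on postoperative day 5 (~10 eyes/group, t-test).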

DNA polymerases = details: certain DNA polymerases; cited from earlier work
Caco-2 monolayers = details: cited from earlier work
[5] = cited from earlier work; remark: listed apart in the source
angiogenesis [6] = details: therapeutic concentrations; cited from earlier work

Compound: Protocatechillic acid
- pIC50 (CMG2): < 3.52

Compound: COC(=O)c1cc(O)c(O)c(O)c1 [Methyl Gallate]
- inhibitory activity in CMG2 FRET assay (CMG2): None of these compounds exhibited any inhibitory activity

Compound: O=C(OC[C@H]1O[C@@H](OC(=O)c2cc(O)c(O)c(O)c2)[C@H](OC(=O)c2cc(O)c(O)c(O)c2)[C@@H](OC(=O)c2cc(O)c(O)c(O)c2)[C@@H]1OC(=O)c1cc(O)c(O)c(O)c1)c1cc(O)c(O)c(O)c1 [PGG, 1,2,3,4,6-penta-O-galloyl-β-D-glucopyranose]
- IC50 of endothelial cell migration (in words) [1]: submicromolar
- cytotoxic or cytostatic effects (HMVEC-d cells): no cytotoxic or cytostatic effects
- dose at which antiangiogenic activity has been evoked (angiogenesis [2]): 4 mg/kg
- ill effects [3]: without ill effects
- IC50 (in words) (H+, K+, ATPase): submicromolar
- plasma concentrations ([4]; intraperitoneal administration): single-digit micromolar
- plasma concentrations ([4]; oral administration): submicromolar
- circulating concentrations ([4]; oral dose of 80 mg/kg, experimental animals): < 1 µM
- inhibition of bFGF-driven angiogenesis (bFGF-driven angiogenesis; 10 mg/kg IP, 80 ng bFGF pellet): significantly inhibited
- inhibition of bFGF-driven angiogenesis (vessel area) (bFGF-driven angiogenesis; 20 mg/kg/day by oral gavage, 80 ng bFGF pellet, day 5): significantly inhibited; also recorded: statistically significant
- signs of toxicity (weight loss, hunched posture, behavioral abnormalities) (bFGF-driven angiogenesis; 10 mg/kg IP or 20 mg/kg/day oral): no obvious signs of toxicity
- activity of HPLC fractions in the FRET assay (CMG2; fractions of the "tannic acid" sample): active
- IC50 (in words) (CMG2; in vitro FRET binding assay): submicromolar
- IC50 (in words) (DNA polymerases): submicromolar
- nature of transport (Caco-2 monolayers): saturable

Compound: O=C(OC[C@H]1O[C@@H](OC(=O)c2cc(O)c(O)c(OC(=O)c3cc(O)c(O)c(O)c3)c2)[C@H](OC(=O)c2cc(O)c(O)c(OC(=O)c3cc(O)c(O)c(O)c3)c2)[C@@H](OC(=O)c2cc(O)c(O)c(OC(=O)c3cc(O)c(O)c(O)c3)c2)[C@@H]1OC(=O)c1cc(O)c(O)c(OC(=O)c2cc(O)c(O)c(O)c2)c1)c1cc(O)c(O)c(OC(=O)c2cc(O)c(O)c(O)c2)c1 [Tannic acid]
- toxicity upon administration in mice [5]: toxic effects

Compound: COc1ccc2[nH]c([S+]([O-])Cc3ncc(C)c(OC)c3C)nc2c1 (centres unmarked) [omeprazole]
- inhibition of angiogenesis (angiogenesis [6]): fails to inhibit angiogenesis

Compound: CCCOC(=O)c1cc(O)c(O)c(O)c1 [Propyl Gallate]
- inhibitory activity in CMG2 FRET assay (CMG2): None of these compounds exhibited any inhibitory activity
